T1: methionine synthase reductase (MSR), human, I22/S175 background (Homo sapiens, UniProt Q9UBK8, A129T)
T1 sequence (Q9UBK8 1-698 A129T): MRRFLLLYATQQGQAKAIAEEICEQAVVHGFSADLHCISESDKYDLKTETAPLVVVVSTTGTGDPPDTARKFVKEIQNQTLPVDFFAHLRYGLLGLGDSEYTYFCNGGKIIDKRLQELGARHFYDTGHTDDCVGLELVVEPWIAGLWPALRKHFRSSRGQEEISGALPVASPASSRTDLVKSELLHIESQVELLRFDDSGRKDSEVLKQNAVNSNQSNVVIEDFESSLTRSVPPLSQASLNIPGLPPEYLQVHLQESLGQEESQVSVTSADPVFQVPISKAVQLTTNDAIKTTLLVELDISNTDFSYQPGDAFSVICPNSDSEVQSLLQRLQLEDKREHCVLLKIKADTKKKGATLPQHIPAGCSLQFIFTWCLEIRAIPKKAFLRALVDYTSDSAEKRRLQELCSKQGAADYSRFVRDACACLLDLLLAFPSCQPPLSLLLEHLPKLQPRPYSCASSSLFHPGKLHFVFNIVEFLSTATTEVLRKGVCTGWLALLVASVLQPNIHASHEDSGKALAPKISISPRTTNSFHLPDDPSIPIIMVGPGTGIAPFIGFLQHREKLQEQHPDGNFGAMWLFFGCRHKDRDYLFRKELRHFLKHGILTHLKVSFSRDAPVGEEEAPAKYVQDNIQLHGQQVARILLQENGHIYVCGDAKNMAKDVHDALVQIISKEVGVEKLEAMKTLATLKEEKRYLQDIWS

T2: methionine synthase reductase (MSR), human, I22/S175 background (Homo sapiens, UniProt Q9UBK8)
T2 sequence (Q9UBK8 1-698): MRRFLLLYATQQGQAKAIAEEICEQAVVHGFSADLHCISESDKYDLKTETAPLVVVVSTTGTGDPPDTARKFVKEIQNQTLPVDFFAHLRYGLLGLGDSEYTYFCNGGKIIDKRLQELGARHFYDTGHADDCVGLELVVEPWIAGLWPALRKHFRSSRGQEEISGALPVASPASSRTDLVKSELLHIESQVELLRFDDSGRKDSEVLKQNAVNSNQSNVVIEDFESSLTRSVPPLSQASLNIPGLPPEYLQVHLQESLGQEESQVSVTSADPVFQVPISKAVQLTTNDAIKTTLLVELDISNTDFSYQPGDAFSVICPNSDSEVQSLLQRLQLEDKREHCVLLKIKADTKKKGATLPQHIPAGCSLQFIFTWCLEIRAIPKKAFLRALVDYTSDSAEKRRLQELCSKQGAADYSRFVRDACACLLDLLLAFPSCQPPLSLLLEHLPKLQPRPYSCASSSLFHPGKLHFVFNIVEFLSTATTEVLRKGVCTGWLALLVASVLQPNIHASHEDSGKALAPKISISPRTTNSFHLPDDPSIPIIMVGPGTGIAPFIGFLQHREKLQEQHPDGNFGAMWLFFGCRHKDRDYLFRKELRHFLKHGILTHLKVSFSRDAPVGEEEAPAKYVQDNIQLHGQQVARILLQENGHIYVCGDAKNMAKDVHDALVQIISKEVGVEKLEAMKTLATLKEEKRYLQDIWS


Tests used:
[1] = target: T1, methionine synthase reductase (MSR), human, I22/S175 background; assay: isothermal titration calorimetry; assay type: binding
How it was run: (§1)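 Recombinant wild-type or A129T MSR, 30-50 µM by Bradford and A454, was dialysed overnight against 50 mM Tris-HCl pH 7.5, filtered and degassed. NADP+ (500-850 µM) in the syringe was injected stepwise at 300 s intervals. Heats were corrected for dilution using post-saturation injections and fitted to a single-site model for KA and ΔH°. Runs were done in duplicate or triplicate.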

[2] = target: T2, methionine synthase reductase (MSR), human, I22/S175 background; assay: isothermal titration calorimetry; assay type: binding
How it was run: as §1

purified protein = substrate: NC(=O)C1=CN([C@@H]2O[C@H](COP(=O)(O)OP(=O)(O)OC[C@H]3O[C@@H](n4cnc5c(N)ncnc54)[C@H](OP(=O)(O)O)[C@@H]3O)[C@@H](O)[C@H]2O)C=CC1; assay: purified protein; assay type: biochemical, Homo sapiens; details: cytochrome c as acceptor, 50 mM Tris pH 7.5, 37°C

Kd [1] [µM] | Kd [2] [µM] | Molecule | Km (purified protein) [µM]
32 ± 2.9 | 54 ± 5.3 | NC(=O)c1ccc[n+]([C@@H]2O[C@H](COP(=O)(O)OP(=O)(O)OC[C@H]3O[C@@H](n4cnc5c(N)ncnc54)[C@H](OP(=O)(O)O)[C@@H]3O)[C@@H](O)[C@H]2O)c1 [NADP^+] | –
– | – | methionine synthase reductase (MSR), human, I22/S175 background (Homo sapiens; A129T) (protein) MRRFLLLYATQQGQAKAIAEEICEQAVVHGFSADLHCISESDKYDLKTETAPLVVVVSTTGTGDPPDTARKFVKEIQNQTLPVDFFAHLRYGLLGLGDSEYTYFCNGGKIIDKRLQELGARHFYDTGHTDDCVGLELVVEPWIAGLWPALRKHFRSSRGQEEISGALPVASPASSRTDLVKSELLHIESQVELLRFDDSGRKDSEVLKQNAVNSNQSNVVIEDFESSLTRSVPPLSQASLNIPGLPPEYLQVHLQESLGQEESQVSVTSADPVFQVPISKAVQLTTNDAIKTTLLVELDISNTDFSYQPGDAFSVICPNSDSEVQSLLQRLQLEDKREHCVLLKIKADTKKKGATLPQHIPAGCSLQFIFTWCLEIRAIPKKAFLRALVDYTSDSAEKRRLQELCSKQGAADYSRFVRDACACLLDLLLAFPSCQPPLSLLLEHLPKLQPRPYSCASSSLFHPGKLHFVFNIVEFLSTATTEVLRKGVCTGWLALLVASVLQPNIHASHEDSGKALAPKISISPRTTNSFHLPDDPSIPIIMVGPGTGIAPFIGFLQHREKLQEQHPDGNFGAMWLFFGCRHKDRDYLFRKELRHFLKHGILTHLKVSFSRDAPVGEEEAPAKYVQDNIQLHGQQVARILLQENGHIYVCGDAKNMAKDVHDALVQIISKEVGVEKLEAMKTLATLKEEKRYLQDIWS | 2.8

From article PMC2645915 (Biochemistry, 2008)
